Experimental data published in ChEMBL document CHEMBL1129587, “(Carboxyalkyl)benzyl propargyl ethers as selective inhibitors of leukocyte-type 12-lipoxygenases” (J Med Chem, 1996).

Molecular target: T1, Arachidonate 12-lipoxygenase (Sus scrofa, UniProt P16469)
T1 sequence (P16469 whole entry): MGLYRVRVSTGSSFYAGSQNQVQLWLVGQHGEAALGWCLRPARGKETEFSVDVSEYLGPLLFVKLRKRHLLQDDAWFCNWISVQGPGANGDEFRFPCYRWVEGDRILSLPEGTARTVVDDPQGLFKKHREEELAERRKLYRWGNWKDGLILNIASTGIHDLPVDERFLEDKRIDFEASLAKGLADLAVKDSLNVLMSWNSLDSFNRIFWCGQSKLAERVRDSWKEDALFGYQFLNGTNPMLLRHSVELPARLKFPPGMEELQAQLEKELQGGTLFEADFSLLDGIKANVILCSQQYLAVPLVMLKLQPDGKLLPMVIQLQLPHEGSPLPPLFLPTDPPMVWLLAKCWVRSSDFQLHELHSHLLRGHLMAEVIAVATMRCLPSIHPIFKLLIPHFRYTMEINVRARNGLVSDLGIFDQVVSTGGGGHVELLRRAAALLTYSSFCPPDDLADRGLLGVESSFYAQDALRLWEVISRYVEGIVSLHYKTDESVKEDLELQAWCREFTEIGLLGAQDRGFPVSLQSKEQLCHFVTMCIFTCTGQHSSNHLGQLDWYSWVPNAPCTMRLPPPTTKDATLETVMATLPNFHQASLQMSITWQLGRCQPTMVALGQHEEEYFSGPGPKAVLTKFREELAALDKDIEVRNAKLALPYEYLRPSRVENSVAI
Assay: Inhibitory activity against conversion of [1-14C]arachidonic acid to 12-HPETE and its reduction product 12-HETE by porcine leukocyte type 12-lipoxygenase
Method in brief: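 Porcine leukocyte cytosol (75 μg/mL) in 100 mM HEPES, 2 mM CaCl2, 1 mM MgCl2, pH 8.0. Inhibitor added in DMSO and preincubated with enzyme 5 min at 37 °C. [1-14C]arachidonic acid then added (5 μM final) and reacted 15 min. Mixture acidified, products extracted and separated by TLC, and 12-HETE conversion measured by radioactivity scanning. Incubations run in triplicate; IC50 determined from concentration series.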

SMILES | IC50
CCCCCCCCCCC#CCOCc1ccc(C(=O)O)cc1 | 0.06 µM
CCCCCC#CCCOCc1cccc(CCC(=O)O)c1 | > 10 µM
CCCCCCCCC#CCSCc1cccc(CCC(=O)O)c1 | > 10 µM
CCCCCCCCCCC#CCOCc1ccc(CCCC(=O)O)cc1 | > 10 µM
CCCCCCCCCCCCCCC#CCOCc1ccc(CCC(=O)O)cc1 | > 10 µM
CCCCCCCCCC/C=C/COCc1ccc(CCC(=O)O)cc1 | 0.04 µM
CCCCCCCCCCC#CCOCc1cccc(CCC(=O)O)c1 | 0.32 µM
CCCCCCCCC#CCOCc1cccc(CCC(=O)O)c1 | 10 µM
CCCCCCCCCCCCCOCc1ccc(CCC(=O)O)cc1 | > 10 µM
CCCCCCC#CCOCc1cccc(CCC(=O)O)c1 | > 10 µM
CCCCCCCCCCCCCCC#CCOCc1ccc(C(=O)O)cc1 | > 10 µM
CCCCCCCCCCC#CCOCc1ccc(CC(=O)O)cc1 | 0.05 µM
O=C(O)CCc1ccc(COCC#CCCCCc2ccccc2)cc1 | 5 µM
CCCCCCCC#CCOCc1ccc(C(=O)O)cc1 | 6 µM
CCCCCCCCCC/C=C\COCc1ccc(CCC(=O)O)cc1 | 2.5 µM
